RGS4 act – RGS4 potentiation or activation; HEK293 M3R/inducible RGS4, carbachol calcium flux Fluo4; hits give low values; B-score at 10 µM; hit rate 0.92% among 310,000;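 active = B-score of the integrated calcium signal more than 4 SD below the library mean, with starting fluorescence not abnormally high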;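 note: negative B-score means reduced calcium response which marks RGS4 activation or potentiation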
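Material: M3R-expressing HEK293 line, RGS4 induced by doxycycline | Schedule: Overnight RGS4 induction, 30 min dye load 37 °C, 20 min compound RT | Measured by: Fluo4 fluorescence kinetic imaging of calcium | Read-out: Integrated calcium ratio converted to B score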
MrgX1 PAM – human MrgX1 positive allosteric modulation, primary screen; Q96LB2; MrgX1-HEK293, Fluo-4 calcium flux, FDSS; hits give high values; B-score at 10 µM; hit rate 0.63% among 310,000; AID 588675;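 active = plate-corrected calcium response at least 3 library SD above typical, normal starting fluorescence, not activating the receptor alone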;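 note: compound read alongside a low EC10 to EC30 dose of BAM8-22 agonist; peak minus trough fluorescence over baseline measured at the second addition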
Target sequence (Q96LB2 whole entry, looked up): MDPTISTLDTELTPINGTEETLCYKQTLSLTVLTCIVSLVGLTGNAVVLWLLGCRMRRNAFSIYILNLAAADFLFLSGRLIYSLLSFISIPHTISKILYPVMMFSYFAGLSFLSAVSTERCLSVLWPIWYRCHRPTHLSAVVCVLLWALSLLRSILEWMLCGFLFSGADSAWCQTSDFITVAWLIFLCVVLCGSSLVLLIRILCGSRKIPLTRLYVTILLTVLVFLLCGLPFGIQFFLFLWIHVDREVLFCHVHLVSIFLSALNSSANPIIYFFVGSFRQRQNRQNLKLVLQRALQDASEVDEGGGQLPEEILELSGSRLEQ
MrgX1 ag – human MrgX1 receptor agonism, primary screen; Q96LB2; hit rate 0.44% among 310,000; B-score at 10 µM; MrgX1-HEK293 cells, Fluo-4 calcium fluorescence, agonist mode; hits give high values;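 active = calcium response B-score plate-corrected fluorescence ratio at least 3 library SD, with starting fluorescence B-score inside 5 SD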
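Test system: HEK293 cells stably expressing human MrgX1 receptor; Input: fifteen thousand cells per well; Dosing: compound delivered in addition one of three; Schedule: overnight seeding, then 1 h dark dye loading; Technique: Fluo-4 NW calcium fluorescence; Measure: B-scored fluorescence response ratio; Controls: positive and negative controls per plate.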
RGS4 block – human RGS4 inhibition; HEK293 M3R/RGS4 inducible, Fluo-4 calcium flux; hits give high values; triggered by carbachol at its EC20; P49798; hit rate 0.45% among 310,000; B-score at 10 µM;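 active = B-score, a plate-corrected calcium signal, over three deviations above library mean, with baseline fluorescence within five deviations of library mean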;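 note: RGS4 expression induced by doxycycline in cells with stable M3 receptor; B-score is computed from the integrated fluorescence ratio over baseline after carbachol; higher B-score means a larger calcium signal and so more RGS4 inhibition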
Target sequence (P49798 whole entry, looked up): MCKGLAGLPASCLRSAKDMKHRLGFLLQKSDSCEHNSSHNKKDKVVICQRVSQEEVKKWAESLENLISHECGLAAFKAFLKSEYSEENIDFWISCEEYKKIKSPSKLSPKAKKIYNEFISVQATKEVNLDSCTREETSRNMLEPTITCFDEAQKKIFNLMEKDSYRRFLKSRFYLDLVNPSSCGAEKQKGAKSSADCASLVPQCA
MrgX1 antagonist – antagonists of human MrgX1 receptor | MRGX1-HEK293 calcium flux, Fluo-4, BAM8-22 antagonism; hits give low values | B-score at 10 µM | Q96LB2 | hit rate 1.3% among 310,000 | AID 588676;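 active = calcium-response B-score plate-corrected more than 3 library SD below zero, starting fluorescence within 5 deviations, no agonist response on first addition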;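 note: peak minus trough fluorescence over baseline after final BAM8-22 challenge near maximal dose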
MrgX1 antag conf – human MrgX1 receptor antagonism, re-confirmation screen; shares compounds with MrgX1 antagonist; MrgX1-HEK293, BAM8-22 calcium flux, Fluo-4; hits give low values; remaining BAM8-22 calcium response % of control (hits give low values), % at 10 µM; hit rate 19% among 2,300; AID 602420;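 active = remaining agonist calcium response no higher than 100% minus 3 SD of agonist-only control wells, with starting fluorescence near control levels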;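 note: agonist BAM8-22 given at a near maximal EC90 to ECmax level; peak minus minimum fluorescence divided by baseline after agonist addition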
HEK293 Ca flux – MrgX1 antagonist counter-screen hit in parental HEK293 cells; shares compounds with MrgX1 antagonist; Fluo-4 calcium fluorescence, FDSS; hit rate 2% among 4,000; fluorescence ratio F(max-min)/F0 at 10 µM; AID 624111;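 active = duplicate-averaged calcium fluorescence ratio at least three times the standard deviation of buffer wells, a nonspecific response in parental cells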
HEK293 Ca counter – counter-screen for MrgX1 allosteric activators: effect in parental HEK293 cells | parental HEK293 calcium flux, Fluo-4 fluorescence ratio; hits give high values | shares compounds with MrgX1 antagonist | hit rate 0.4% among 4,000 | fluorescence ratio F(max-min)/F0 at 10 µM;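 active = calcium fluorescence ratio, averaged over duplicates, at least 3 SD of the buffer-well ratio, meaning a nonspecific response in receptor-free cells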;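 note: untransfected parental HEK293 lacking MrgX1 used as counterscreen for MrgX1 allosteric activators; fluorescence change taken during the second addition on a kinetic imager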
HEK293 Ca cntr2 – activity in parental HEK293 cells lacking MrgX1 receptor | AID 624115 | hit rate 8.7% among 4,000 | shares compounds with MrgX1 antagonist | fluorescence ratio F(max-min)/F0 at 10 µM | Fluo-4 calcium fluorescence (FDSS); hits give high values;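 active = calcium fluorescence ratio at least three times the spread of buffer wells, meaning a non-specific response in parental cells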
Starred values were filed as active, the others as inactive; i = inactive; nt = not tested or not shown. Only some compounds are listed: those with a hit (about 3.5% of all), similar ones and a draw of the others.

SMILES	RGS4 act	MrgX1 PAM	MrgX1 ag	RGS4 block	MrgX1 antagonist	MrgX1 antag conf	HEK293 Ca flux	HEK293 Ca counter	HEK293 Ca cntr2
O=C(CCS(=O)(=O)c1ccc(Br)cc1)N1CCN(c2ccccc2F)CC1	nt	i	i	nt	-5.44*	i	i	i	i
COC(=O)c1cccc(S(=O)(=O)N2CCOCC2)c1	i	i	i	i	i	nt	nt	nt	nt
O=C(NC1CCC(=O)N(CCOc2ccccc2)CC1)OCc1ccccc1 (stereo unspecified)	i	i	i	i	i	nt	nt	nt	nt
Cc1ccc(C(=O)N/N=C\c2cccs2)cn1	i	i	i	i	i	nt	nt	nt	nt
C=CCSc1nc(N)c(C(=O)Nc2ccccc2OC)cc1C(=O)Nc1ccccc1	i	i	i	i	-5.88*	78.5%*	i	i	i
COc1ccc(CNC(=O)C2CCN(c3nnc(N4CCCC4=O)s3)CC2)cc1	i	i	i	i	-5.28*	i	i	i	i
COCCN=C1Sc2nc3ccc(C)cc3cc2CN1Cc1ccco1	i	i	i	i	-5.43*	i	i	i	i
COc1cc(/C=C2\C(=O)NN(c3ccc(C)cc3)C2=O)cc([N+](=O)[O-])c1O	i	i	i	i	i	nt	nt	nt	nt
CCOC(=O)c1sc(NC(=S)NC(=O)c2cccc(Cl)c2)c(C(=O)OCC)c1C	i	i	i	i	-4.87*	i	i	i	i
CCn1c2ccccc2c2cc(NC(=O)COC(=O)c3ccc(O)cc3)ccc21	i	i	i	i	-7.7*	i	i	i	i
O=C(NCCN1CCOCC1)c1ccccc1N1C(=O)[C@@H]2Cc3c([nH]c4ccccc34)C(c3ccccc3)N2C1=O (stereo partly specified)	i	i	i	i	-6.79*	i	i	i	i
O=C(Nc1cccc2c1CCCC2)c1ccncc1	i	i	i	i	-8.46*	i	i	i	i
Cc1ccccc1Cn1cc(NC(=O)c2nc3ncccn3n2)cn1	i	i	i	i	i	nt	nt	nt	nt
CC1(C)CC(=O)C(C2C3=C(CC(C)(C)CC3=O)Oc3ccccc32)C(=O)C1 (stereo unspecified)	i	i	i	i	i	nt	nt	nt	nt
COc1cc2ccccc2cc1C(=O)Nc1nccs1	i	i	i	i	-4.59*	i	i	i	i
C=CCSc1nc(N)c(C(=O)Nc2ccccc2)cc1C#N	i	i	i	i	i	nt	nt	nt	nt
COC(=O)c1cc(NC(=O)Cc2cc(OC)c(OC)c(OC)c2)cc(C(=O)OC)c1	i	i	i	i	i	nt	nt	nt	nt
CCC(C)NC(=O)CSc1nnc(-c2ccc(OC)c(OC)c2)c(-c2ccc(OC)c(OC)c2)n1 (stereo unspecified)	i	i	i	i	i	nt	nt	nt	nt
O=c1[nH]c(C2CCCN(S(=O)(=O)c3ccc(F)cc3)C2)nc2c1nnn2Cc1ccc(F)cc1 (stereo unspecified)	i	i	i	i	i	nt	nt	nt	nt
O=C(CCc1nc(-c2cccs2)no1)Nc1cnc2ccccc2c1	i	i	i	i	-5.56*	83.9%*	i	i	i
CC(NC(=O)c1ccccc1)C(=O)N/N=C/c1ccccc1 (stereo unspecified)	i	i	i	i	i	nt	nt	nt	nt
CC(=O)N1CCOc2ccc(S(=O)(=O)NCc3ccc(F)cc3)cc21	i	i	i	i	i	nt	nt	nt	nt
O=C1CCC(=O)N1CN(C(=O)c1ccco1)c1ccccc1	i	i	i	i	-6.58*	i	i	i	i
O=C1OC2(O)C3C4C=CC(C4)C3C(=O)N2c2ccccc21 (stereo unspecified)	i	i	i	i	i	nt	nt	nt	nt
CCN(CC)S(=O)(=O)c1cccc(C(=O)Nc2ccc3c(c2)OCO3)c1	i	i	i	i	i	nt	nt	nt	nt
SMILES	RGS4 act	MrgX1 PAM	MrgX1 ag	RGS4 block	MrgX1 antagonist	MrgX1 antag conf	HEK293 Ca flux	HEK293 Ca counter	HEK293 Ca cntr2
CCN1c2ccc(S(=O)(=O)N3CCOCC3)cc2N(Cc2ccc(OC)cc2)C1C (stereo unspecified)	i	i	i	i	-4.71*	i	i	i	i
Cc1cc(C)c(S(=O)(=O)N2CCCC(C(=O)NC3CC3)C2)c(C)c1 (stereo unspecified)	i	i	i	i	i	nt	nt	nt	nt
CCOCCCn1c(SCC(=O)Nc2oc(C)c3c(C)n[nH]c(=O)c23)nnc1-c1ccncc1	i	i	i	i	i	nt	nt	nt	nt
O=C(Nc1nnc(CC2=CCCCC2)s1)Nc1ccccc1F	i	i	i	i	i	nt	nt	nt	nt
Cc1nn(C)cc1CN(C)C(=O)c1nn2c(c1Cl)NC(c1cccs1)CC2C(F)(F)F (stereo unspecified)	i	i	i	i	-4.98*	73.7%*	i	i	i
O=c1[nH]c(-c2ccccc2)c(-c2ccccc2)o1	i	i	i	i	i	nt	nt	nt	nt
CN(C)c1ccc(N=Cc2ccco2)cc1	nt	i	i	nt	i	nt	nt	nt	nt
CCOc1ccc(C(=O)NCc2ccccc2)cc1Br	i	i	i	i	-5.38*	85.1%*	i	i	i
COc1ccc(/C=C/C(=O)Nc2cccc(F)c2)cc1S(=O)(=O)N1CCOCC1	i	i	i	i	i	nt	nt	nt	nt
COCCn1c(C)cc(C(=O)CSc2nc3nc(C)cc(C)n3n2)c1C	i	i	i	i	i	nt	nt	nt	nt
CC(C)OCCCNC(=O)c1cc2c(=O)n(C)c3ccccc3c2n1C	i	i	i	i	i	nt	nt	nt	nt
COc1ccccc1-n1c(C)nc2cc(C(=O)O)ccc21	i	i	i	i	-4.81*	i	i	i	i
Cc1ccccc1Cn1ccc(NC(=O)c2nc3ncccn3n2)n1	nt	i	i	nt	-5.66*	i	i	i	i
Cc1ccc(N(Cc2cc3ccc(C)cc3[nH]c2=O)S(=O)(=O)c2ccccc2)cc1	i	i	i	i	i	nt	nt	nt	nt
CCCSCC(=O)Nc1ncc2c(n1)-c1ccccc1CC2	i	i	i	i	-4.66*	75.4%*	i	i	i
O=C(NC(=S)Nc1ccc(S(=O)(=O)Nc2nccs2)cc1)c1ccc(F)cc1	i	i	i	i	i	nt	nt	nt	nt
CCOc1cc(C(=O)Nn2cnnc2)cc(OCC)c1OCC	i	i	i	i	-4.58*	i	i	i	i
COC(=O)[C@]1(C)N[C@H](c2ccc(SC3CCCCC3)cc2)[C@@H]2C(=O)N(C)C(=O)[C@@H]21	i	i	i	i	-7.92*	i	i	i	i
